# Screens deposited in PubChem BioAssay by Broad Institute.
# PolyA inh – yeast polyadenylation inhibition. S. cerevisiae SKY197-pL101 polyadenylation reporter, beta-gal luminescence; efflux-impaired pdr1/pdr3 knockout yeast; score 100 = 6 SD above DMSO. activity score, % at 12 µM. 0.02% of 300,000 active. AID 1875;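 active = lowest replicate activity score at least 50, where 100 means six control SD above control mean; inconclusive = lowest score under 50 but half or more replicates reach 50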;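 also: yeast exposed to compound for 9 h at 30 °C; higher score means more reporter readthrough which indicates perturbed polyadenylation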
# HIF activator – HIF pathway transcriptional activation | 0.32% of 300,000 active | U2OS HRE-luciferase reporter, luminescence; normalized: DMSO 0%, desferrioxamine 100% | AID 1910 | activation, % at 7.5 µM (by protocol);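 active = mean activation of at least 10% of the iron chelator positive control signal, with at least half of replicates also reaching 10%; inconclusive = mean and replicate majority disagree about reaching 10%; inactive = mean and most replicates under 10%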
# CSC inhib – blocks cancer stem cells; cancer stem cell-like cells viability, luminescence; inhibition, % at 7.5 µM; 1.1% of 300,000 active; AID 2717; in the data active = inhibition above about 75%; inconclusive = no clear call, values can overlap the other calls; tested in HMLE shEcad cells
# Beta cell apopt – beta cell apoptosis inhibition | INS-1E cytokine-induced death, ATP luminescence, 48 h; percent of positive-control rescue, neutral wells zero | protection from apoptosis, % (no concentration beside the values) | 0.8% of 300,000 active | AID 435005;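 active = Every replicate reaches about 75%, or at least half do and their mean reaches it too, limit read from the data; inconclusive = At least half of replicates reach the limit but their mean does not; inactive = Under half of replicates reach the limit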;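 also: higher means more ATP so stronger rescue from cytokine killing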
# T cruzi inh – T. cruzi replication inhibition; T. cruzi beta-gal in NIH3T3, luminescence, 90 h; inhibition, % (test concentration not listed); 1.4% of 300,000 active; AID 1885;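 active = mean inhibition across valid replicates above about 55%, limit read from the data; inconclusive = mean below that limit but half or more replicates reach it; inactive = mean below it, under half of replicates reach it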;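 also: signal also drops with host cell toxicity which is not excluded here; higher percent means less beta-gal luminescence so fewer parasites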
#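 Assay system: NIH/3T3 host cells with β-galactosidase reporter T. cruzi; input: 5,000 host fibroblasts per well; compound: single 50 nL compound addition per well in DMSO; timing: ≥90 h infection period, 3 h prior cell attachment; measured by: GalScreen β-gal luminescence, detergent lysis, 60 min; evaluation: percent inhibition of parasite-derived β-gal signal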
# Calb FLC – affects C. albicans growth with fluconazole. C. albicans CaCi-2 (fluconazole-resistant clinical isolate) + fluconazole, Alamar Blue growth, 48 h. growth inhibition, % (concentration not given with the values). 0.57% of 300,000 active. AID 1979;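 active = growth inhibition above about 58% in most replicates, limit read from the data, passing the limit was not always enough; inconclusive = exactly half the replicates above a set limit; inactive = most replicates below a set limit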;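 also: all wells also contain fluconazole at 8 µg/ml as a sub-toxic cotreatment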
# A number is an active result; 0 = inactive; ? = inconclusive; - = no result given. An excerpt weighted towards active compounds, which were near 3.1% of everything screened.
SMILES,PolyA inh,HIF activator,CSC inhib,Beta cell apopt,T cruzi inh,Calb FLC
O=C(NCCCSc1ccccc1)c1cc(Br)ccc1O,0,0,80,0,0,0
COc1ccc(-n2c(-c3ccc(Br)cc3)c[n+]3c2CCCCC3)cc1,0,0,0,111,66,0
O=[N+]([O-])c1ccc(N2CCN(CCOc3nonc3-c3ccccc3)CC2)c(Cl)c1,0,0,0,119,0,0
Cc1ccccc1-n1c(CSC(=N)N)nc2ccccc2c1=O,0,0,0,0,0,0
Cc1[nH]nc(SCC(=O)NCc2ccc(F)cc2)c1[N+](=O)[O-],0,-,0,0,0,0
Cc1noc(/C=C/c2cccnc2)c1[N+](=O)[O-],0,0,0,0,59,0
COc1ccc(Cc2c(C)nc(N)nc2Cl)cc1,0,0,0,0,0,0
Cc1ccc(-n2nnnc2SCC(=O)c2cc(C)n(-c3cc(C)on3)c2C)c(C)c1,0,-,140.4,0,0,0
CCCCn1c(SCC(N)=O)nc2sc3c(c2c1=O)CCC3,0,0,99,0,0,0
Cc1ccc(C)c(OC(=O)c2cncc(Br)c2)c1,0,0,0,0,0,98
Cc1ccc(S(=O)(=O)N(CC(=O)Nc2cccc(N(C)S(C)(=O)=O)c2)c2ccc(Cl)c(Cl)c2)cc1,0,0,-,-,70.0,0
Cc1ncc(CO)c(/C=N/NC(=O)c2cc3c(s2)CCCC3)c1O,0,22,0,88,0,0
CCCCC(=O)NC(c1ccccc1Cl)c1c(O)ccc2ccccc12 (stereo not drawn),0,0,0,0,0,0
O=C(Cc1cc2ccccc2o1)NCc1ccc(F)cc1,0,0,-,-,0,0
Nc1cc(=O)[nH]c(SCCSc2ccccc2)n1,0,0,0,0,0,0
C[C@H](CO)N1C[C@H](C)[C@@H](CN(C)C(=O)NC2CCCCC2)Oc2c(NS(=O)(=O)c3cn(C)cn3)cccc2C1=O,-,-,0,0,-,-
Cn1c(=O)[nH]c2ccc([N+](=O)[O-])nc21,0,0,0,0,0,0
Oc1ccccc1CN1CCCC(N2CCN(c3cccc(C(F)(F)F)c3)CC2)C1 (stereo not drawn),0,0,-,-,0,0
CCOc1ccc(Nc2cc(C)nc(-n3nc(C)cc3C)n2)cc1,0,0,0,91.3,0,0
O=C(Nc1ccc(Cl)c(Cl)c1)OCc1cccnc1,0,0,0,0,65,0
O=C(COc1cccc(C(F)(F)F)c1)N1CCN(c2ccc(O)cc2)CC1,0,0,78,0,0,0
Cc1ccc(OCC(O)CNCc2ccc(F)cc2)cc1 (stereo not drawn),0,0,0,0,55.5,0
Cc1cc(NC(=O)COC(=O)c2ccccc2[N+](=O)[O-])no1,0,0,0,0,0,0
Nc1nnc(N)c2ccccc12,-,0,0,0,0,0
CN(C)S(=O)(=O)c1ccc(-c2csc(N/N=C/c3ccc(O)cc3)n2)cc1,0,0,129.6,0,0,0
SMILES,PolyA inh,HIF activator,CSC inhib,Beta cell apopt,T cruzi inh,Calb FLC
Cn1nc([N+](=O)[O-])nc1Oc1ccc(C(C)(C)C)cc1,0,0,0,0,64.0,0
Cc1ccc(C)c(CSC2=NCCN2S(=O)(=O)c2ccccc2)c1,0,0,0,0,0,0
CCCCC(=O)NC(=S)Nc1cccc(NC(=O)c2ccco2)c1,0,0,0,0,0,89
Cc1ccc(N2C(=O)c3ccccc3C2=O)cc1,0,0,0,0,0,0
COc1ccc(CN(C)C(C)C(=O)Nc2cccc3ccccc23)cc1 (stereo not drawn),0,0,0,0,0,0
CC(C)CC(=O)NC(c1cccs1)c1ccc2cccnc2c1O (stereo not drawn),0,68,102,110,60,107
CC1=CC(=O)C=C(C)C1=NOS(=O)(=O)c1ccccc1,0,0,-,-,0,0
OC(COc1ccc(CNCCc2ccccc2F)cc1)CN1CCCCC1 (stereo not drawn),0,0,103,0,0,0
O=C(c1ccc([N+](=O)[O-])s1)N1CCc2ccccc2C1,0,0,0,0,84.0,0
N#Cc1c(NC(=S)NC(=O)c2ccccc2)sc2c1CCN(CCc1ccccc1)C2,0,0,0,0,71.4,0
CCCn1c(NC(=O)c2ccc([N+](=O)[O-])o2)nc2ccccc21,0,0,0,-,57.8,0
Cc1ccc(Nc2nc(N)c([N+](=O)[O-])c(N3CCC(C)CC3)n2)cc1C,0,0,85,0,0,0
CN1CCN(c2nc(-c3ccccc3O)nc3ccccc23)CC1,0,0,0,0,0,0
O=C(CN1CCN(C(=O)C2COc3ccccc3O2)CC1)Nc1ccccc1 (stereo not drawn),0,0,0,0,-,0
Nc1cccc2c(=O)c3ccccc3[nH]c12,0,0,0,0,0,0
COc1cccc(CN2CCN(Cc3ccc(O)cc3)CC2CCO)c1 (stereo not drawn),0,0,0,0,0,0
O=C(Nc1ccccc1O)c1ccc2c(c1)C(=O)N(N1C(=O)c3ccccc3C1=O)C2=O,0,0,0,0,0,0
O=C(Nc1nccs1)c1cn(-c2ccccc2)nc1-c1ccccc1,0,0,0,0,0,0
Cc1ccc(C(=O)C[n+]2cccc3ccccc32)cc1,0,0,0,0,59.2,0
CCN(CC(=O)Nc1c(F)cccc1F)C(=O)c1ccc(N2CCCC2=O)cc1,0,0,0,0,0,0
Cc1nc2ccccc2c(=O)n1/N=C/c1ccc(O)cc1O,0,0,0,0,0,0
COc1ccc(F)cc1C1=CC(=O)C[C@H](c2ccc3c(c2)OCO3)C1,-,-,0,0,-,-
Cc1ccc(N2C(=O)CC(Sc3nc4ccccc4o3)C2=O)cc1Cl (stereo not drawn),0,0,0,0,69.5,0
CCNC(=S)N1N=C2c3ccccc3CCC2C1c1ccc(F)cc1 (stereo not drawn),0,0,82,0,0,0
COc1ccc(C(CNC(=O)c2cccc(S(=O)(=O)N3CCc4ccccc43)c2)N(C)C)cc1 (stereo not drawn),-,-,0,0,-,-
SMILES,PolyA inh,HIF activator,CSC inhib,Beta cell apopt,T cruzi inh,Calb FLC
O=C(COC(=O)Cc1ccc(S(=O)(=O)N2CCOCC2)s1)Nc1ccccc1Cl,-,-,0,0,-,-
Cc1ccc(C)c(Oc2ccc(S(=O)(=O)N3CCN(C)CC3)cn2)c1,0,0,0,0,55,-
CC1(C)CC(NCCN2CCN(C3=CC(=C(C#N)C#N)CC(C)(C)C3)CC2)=CC(=C(C#N)C#N)C1,0,0,0,0,86,0
O=[N+]([O-])c1ccc(OCCN2CCNCC2)cc1,0,0,0,0,58,0
CCCC(=O)NC(c1ccco1)c1cc(Cl)c2cccnc2c1O (stereo not drawn),0,0,0,81.6,61.6,0
CCN(CC)S(=O)(=O)c1ccc(N2CCOCC2)c(NC(=O)C23CC4CC(CC(Cl)(C4)C2)C3)c1,0,0,0,0,0,0
CCC(Cc1ccccc1)NC(=O)C1=C(C)C(=O)OC12CCC(C)CC2 (stereo not drawn),0,0,0,0,0,0
